Test results: PubChem BioAssay AID624467 (The Scripps Research Institute Molecular Screening Center, 2012)
Screen size: about 360,000 compounds; about 3,600 (1%) were called active. This is one part of a sample in which actives are shown more often than they occur.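 The calls were made as follows: active = activation above the mean activation of all test compounds in the run plus 3 SD (cut at about 38% in these data); inactive = the rest.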

The compounds below were run against Trace amine-associated receptor 1 (Homo sapiens) (UniProt Q96RJ0) (assay: activators of TAAR1 calcium mobilization – Fluo-8 calcium fluorescence, CHO RD-HGA16 cells, primary screen (AID 624467)). Conditions: CHO RD-HGA16 TAAR1, Fluo-8 calcium fluorescence; at 3 µM; stronger effect = higher value; vehicle wells 0%, saturating PEA agonist 100%.
Chain of Trace amine-associated receptor 1 (Homo sapiens) (Q96RJ0 whole entry, looked up): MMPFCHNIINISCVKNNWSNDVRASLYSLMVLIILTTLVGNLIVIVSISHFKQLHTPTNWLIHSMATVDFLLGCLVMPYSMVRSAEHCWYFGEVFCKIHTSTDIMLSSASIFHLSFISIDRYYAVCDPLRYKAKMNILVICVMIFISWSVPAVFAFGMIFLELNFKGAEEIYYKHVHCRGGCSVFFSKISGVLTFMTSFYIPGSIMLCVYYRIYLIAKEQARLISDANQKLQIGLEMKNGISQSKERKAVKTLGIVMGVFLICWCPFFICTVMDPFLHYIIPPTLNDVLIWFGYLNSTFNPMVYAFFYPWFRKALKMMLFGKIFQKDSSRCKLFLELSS
Method in brief: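 Benchmarks: low control DMSO, high control PEA (EC100); System: CHO RD-HGA16 cells carrying human TAAR1 plus Gα16; Detection: Fluo-8 fluorescence, 5 s baseline then 140 s kinetic read; Schedule: 17-24 h plating, Fluo-8 75 min 37 °C, 30 min RT; Read-out basis: % activation from peak over basal fluorescence ratio, DMSO-to-PEA scaled.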
`Cc1nc(-c2ccc(Cl)cc2)sc1C1(C)CC(c2ccccc2F)=NO1` (stereo not given) was tested, and the activation was -1.12% (inactive). `COc1ccccc1-c1c(C#N)c(N)nc2c1CCC2` was tested, and the activation was -0.25% (inactive). `O=C1CCN(CCc2ccccc2)CCN1CCOc1ccccc1` was tested, and the activation was 19.8% (inactive). `COc1cc(/C=N\NC(=O)c2nonc2N)c(OC)cc1Br` was tested, and the activation was 1.69% (inactive). With `CCN(CCN(C)C)C(=O)c1ccc2nc(C)c(N(C)C(=O)CCc3ccccc3)n2c1` the activation was 1.46% (inactive). For `Cc1cccc(OCCNC(=S)NC(=O)c2cccnc2)c1`, the activation was -0.63% (inactive). `C#CCOc1ccc(/C=C2/C(=O)NN(c3ccccc3)C2=O)cc1OC` was tested, and the activation was 52.3% (active). `CCCCc1c(-c2ccc(Br)cc2)ncn1CCc1ccccc1OC` was tested, and the activation was 48% (active). In the case of `Cc1cc(C)c([N+](=O)[O-])cc1-c1ccc(/C=N/NC(=O)c2nonc2N)o1`, the activation was 41% (active). With `Cc1cccnc1CCNC(=O)C1CCC(=O)N(Cc2cccc(F)c2)C1` (stereo not given) the activation was 0.59% (inactive). In the case of `CC(C)Nc1nnc(SCC(=O)c2c[nH]c3ccccc23)s1`, the activation was 1.89% (inactive). In the case of `O=C(NNC(=S)Nc1ccc(Br)cc1Cl)c1ccco1`, the activation was 3.5% (inactive). `COc1ccccc1CNC(=O)c1ccc(CS(=O)(=O)c2ccccc2)o1` was tested, and the activation was 11.9% (inactive). With `COc1ccc(C2=CN(Cc3ccccc3)C(c3ccc(OC)cc3)CC2=O)cc1` (stereo not given) the activation was -1.8% (inactive). `COc1ccccc1N1CCN(C(=O)c2cc(=O)c3cc(C)cc(C)c3o2)CC1` was tested, and the activation was 0.2% (inactive). `Cc1cc(=O)[nH]c(Nc2cccc(Br)c2)n1` was tested, and the activation was 26.1% (inactive). `CN1C(=O)C(Br)(Br)CC1c1cccnc1` (stereo not given) was tested, and the activation was 0.34% (inactive). With `COc1ccc(CC(N)c2csc(NC(=O)Nc3ccc(C(C)C)cc3)n2)cc1` (stereo not given) the activation was 47.2% (active). `CC1CCN(C(=O)CCc2nnc3ccc(NCc4ccco4)nn23)CC1` was tested, and the activation was 6.46% (inactive). With `CC1(Oc2ccccc2-c2ccno2)CCN(Cc2ccc(-c3ccccc3)o2)C1` (stereo not given) the activation was 1.77% (inactive). `O=S(=O)(NCCc1ccccc1)c1ccccc1` was tested, and the activation was 15.9% (inactive). With `Cc1ccc(C2(C)NC(=O)N(CC(=O)N3CC(=O)Nc4ccccc43)C2=O)cc1` (stereo not given) the activation was 1.06% (inactive). In the case of `Clc1cccc2c1C1CC2CCN1Cc1ccccc1` (stereo not given), the activation was -1.9% (inactive). With `COc1ccc2c(c1)SC(C)CC2=O` (stereo not given) the activation was 5.89% (inactive). In the case of `CCCCn1c(-c2cccc(C)c2)nc2cc3[nH]c(=O)c(C(C)C)nc3cc21`, the activation was 14.7% (inactive). With `CC(Oc1ccc(Cl)cc1)C(=O)OCC(=O)Nc1ncc(Cl)cc1Cl` (stereo not given) the activation was 74.1% (active). For `O=C1CCCN2N=C(SCC(=O)Nc3ccc(Br)cc3)SC2=N1`, the activation was 46.4% (active). For `CCCCOc1ccc(CON(C(C)=O)C(C)=O)cc1Cl`, the activation was -2.24% (inactive). For `CCN(CC(=O)Nc1c(F)cccc1F)C(=O)c1ccc(S(=O)(=O)N2CCCCC2)cc1`, the activation was 8.1% (inactive). With `O=C(COC(=O)Cc1c[nH]c2ccccc12)NCCc1ccccc1` the activation was 8.93% (inactive). `CCC1=Nc2cc(C(=O)NCCCN3CCOCC3)ccc2Sc2ccc(Br)cc21` was tested, and the activation was 9.87% (inactive). `CCC(c1nnnn1Cc1ccco1)N(Cc1cc2cc(OC)ccc2[nH]c1=O)C1CCCCC1` (stereo not given) was tested, and the activation was 1.97% (inactive). `Cc1ccccc1CN1C(=O)c2ccccc2Sc2ccc(C(=O)NCCCN3CCOCC3)cc21` was tested, and the activation was 40.1% (active). For `COc1ccc(C(=O)OCC(=O)NCC2CCCO2)cc1[N+](=O)[O-]` (stereo not given), the activation was -0.84% (inactive). For `Cc1ccc(N)cc1CN1CCN(c2ncc(Cc3ccccc3)cn2)CC1`, the activation was -0.94% (inactive). With `O=S(=O)(c1cccs1)N1CCCc2nc(-c3ccc(Br)cc3)ccc21` the activation was 1.37% (inactive). For `OC(c1ccccc1)(c1ccccc1)C1CCN(CCCOc2ccccc2)CC1`, the activation was 23.6% (inactive). With `COc1cccc(-c2nc3nc(C)cc(C)n3c2NC2CCCCC2)c1` the activation was 1.46% (inactive). `Cc1c(C(=O)NCc2ccc(C#N)cc2)sc(=O)n1Cc1ccc(C(=O)N(C)C)cc1` was tested, and the activation was 2.3% (inactive). For `CCc1cc(=O)oc2c(C)c(OCC(=O)NCCN3CCOCC3)ccc12`, the activation was 2.36% (inactive). In the case of `CC(C)[C@@H](C)/C=C/[C@@H](C)[C@H]1CC[C@@H]2[C@]1(C)CCC1[C@]23C=C[C@]2(C[C@@H](O)CC[C@]12C)N(c1ccc([N+](=O)[O-])cn1)O3` (stereo not given in full), the activation was -0.81% (inactive). With `O=C(Nc1ccccc1)c1ccc2nsnc2c1` the activation was -0.47% (inactive). For `O=C(NCCc1ccccc1)C1CC1`, the activation was 20.1% (inactive). With `CCc1ccc(-c2nn(-c3ccccc3)cc2CSC(=N)N)cc1` the activation was 99.3% (active). In the case of `Cc1cc(=O)oc2c(C)c(OCC(=O)NCCN3CCOCC3)ccc12`, the activation was 43.2% (active). With `COc1cc(S(=O)(=O)N2CCN=C2c2ccccc2)ccc1Cl` the activation was -0.47% (inactive). In the case of `CCOC(=O)N1CCN(C(=O)c2ccccc2SCC(=O)NCC2CCCCC2)CC1`, the activation was 2.29% (inactive). In the case of `O=c1[nH]c(-c2ccccc2)cn1C1CCN(Cc2ccc(-c3nc4ccc(F)cc4nc3-c3ccccc3)cc2)CC1`, the activation was 2.82% (inactive). With `COc1ccccc1CCn1cnc(-c2ccccc2)c1C(C)C` the activation was 8.43% (inactive). With `CSc1ccc(Oc2cccc3c2S(=O)(=O)N([C@H](C)c2ccccc2)C[C@@H](COCc2ccccc2)O3)cc1C` the activation was -0.58% (inactive). For `CCCCCCCCN1C(=O)[C@@H](CC(=O)N2CCN(C(=O)OCC)CC2)C[C@@]2(C(=O)OC)C1=C[C@H](C1CCCC1)O[C@@H]2C`, the activation was -2.04% (inactive). With `COC(=O)[C@]12C[C@H](CC(=O)NCCC(C)C)C(=O)N(CCc3ccc(OC)c(OC)c3)C1=C[C@H](C(C)(C)C)O[C@@H]2C` the activation was -1.91% (inactive). In the case of `Cn1cnnc1SCc1nnc(-c2ccccc2Br)o1`, the activation was 11.2% (inactive). In the case of `O=C1N[C@@H](c2ccccc2)COC(=O)[C@H](Cc2ccc(F)cc2)C/C=C\C[C@@H]1CC(=O)N(CCO)Cc1ccccc1`, the activation was 18.8% (inactive). In the case of `OC(CCl)CCl`, the activation was 4.28% (inactive). With `COC1=CCC2([N+](=O)[O-])CN(CC(=O)O)CC1([N+](=O)[O-])C2` (stereo not given) the activation was 1.51% (inactive). For `COc1cc(OC)cc(C(=O)N[C@H](C(=O)OCC(=O)NC(C)c2ccccc2)C(C)C)c1` (stereo not given in full), the activation was 78.4% (active). In the case of `COc1ccc(CC(N)c2csc(NC(=O)NC(c3ccccc3)c3ccccc3)n2)cc1` (stereo not given), the activation was 21.8% (inactive). `COCCCn1c(Cc2csc(Nc3cccc(Cl)c3)n2)nnc1SCC(=O)OC1CCCCC1` was tested, and the activation was 52.8% (active). With `Cc1c([N+](=O)[O-])c(N)nn1C` the activation was 2.61% (inactive). With `Cc1ccc(NS(=O)(=O)c2ccc3c(c2)oc(=O)n3C)c(C)c1` the activation was 3.17% (inactive). `CCCCOc1ccc(CSC(=N)N)cc1[N+](=O)[O-]` was tested, and the activation was 68.2% (active). For `Cc1ccc(C)c(CN2CCC(CNC(=O)Nc3ccc(C)c(F)c3)CC2)c1`, the activation was 2.76% (inactive). `CC1(C(=O)NS(=O)(=O)c2cccc(F)c2)CCN1C(=O)c1cccc2ccccc12` (stereo not given) was tested, and the activation was -0.17% (inactive). For `COc1ccc(-c2cn[nH]c2-c2ccc(OC)cc2)cc1`, the activation was 5.38% (inactive). For `Cc1ccc(S(=O)(=O)N(CC(=O)N2CCc3ccccc3C2)c2cccc(Cl)c2)cc1`, the activation was 49.8% (active). In the case of `O=C(NCCN1CCOCC1)/C(=C/c1ccc(F)cc1)NC(=O)c1ccccc1`, the activation was -2.27% (inactive). With `CC1(C)c2[nH]c3ccccc3c2C[C@H]2C(=O)N(N)CC(=O)N21` the activation was 4.18% (inactive). For `CCc1ccc(C2=CC(=O)CC(C)(C)C2=O)cc1`, the activation was -1.42% (inactive). For `C[C@@H]1ON(C)[C@H]2C[C@H]3c4cc(N5CCOCC5)ccc4CCN3C[C@@H]12`, the activation was 2% (inactive). With `O=c1c2cc(Br)ccc2nc(-c2cccc(Cl)c2)n1O` the activation was 51.9% (active). `COC(=O)C1=C(C)N(Cc2cccc(C(F)(F)F)c2)C(=NCc2ccccc2)NC1c1ccc(Cl)cc1` (stereo not given) was tested, and the activation was 19.1% (inactive). `O=C(Nc1nnc(COc2ccccc2)s1)Nc1ccccc1F` was tested, and the activation was -0.19% (inactive). For `O=C(CN(c1cccc(Cl)c1)S(=O)(=O)c1ccccc1)NN=C1CCCC1`, the activation was -0.99% (inactive). `CCCCCCc1cc2cc(-c3nnc(-c4cccc(OC)c4)o3)c(=O)oc2cc1O` was tested, and the activation was 16.7% (inactive). With `COc1ccc(CNS(=O)(=O)c2cc(Br)ccc2Br)cc1` the activation was 3.49% (inactive). `O=C(NN=Cc1ccccc1O)NN=Cc1ccccc1O` was tested, and the activation was 43.2% (active). `NC(N)=N/N=C/c1ccc(OCc2ccc(Cl)cc2Cl)cc1` was tested, and the activation was 84.3% (active). For `COc1ccc(N(C(=O)CNC(=O)c2ccco2)C(C(=O)NCC2CCCO2)c2ccccc2)cc1Cl` (stereo not given), the activation was 14% (inactive). For `NS(=O)(=O)c1ccc(NC(=S)N2CCCC2)cc1`, the activation was 0.52% (inactive). `CCCCCCCCN1C(=O)[C@@H](CC(=O)NCc2ccc(C)o2)C[C@@]2(C(=O)OC)C1=C[C@H](C(C)(C)C)O[C@@H]2C` was tested, and the activation was -1.18% (inactive). `NC(N)=Nc1nc2ccc(Br)cc2c(=O)[nH]1` was tested, and the activation was 10.5% (inactive). In the case of `Cc1ccc(NC(=O)CCN2CCc3ccccc3C2)cc1`, the activation was 88.5% (active). With `COc1ccccc1N(CC(=O)NC1CCCC1)C(=O)C1(C)CC(=O)N=C2C=CC(C)=CN21` (stereo not given) the activation was 2.01% (inactive). For `CCOc1ccc(Cl)cc1-c1cc(C(=O)NCc2cccs2)[nH]n1`, the activation was 0.34% (inactive).
